ChEMBL document CHEMBL1152600, “Dibenzazecine scaffold rebuilding--is the flexibility always essential for high dopamine receptor affinities?” (Bioorg Med Chem, 2009)
The source made the active and inactive calls. No cut-off for these calls is given here.

What was measured:
D(1A) dopamine receptor [1] = biological target: T1, D(1A) dopamine receptor (Homo sapiens, UniProt P21728); assay: Antagonist activity at human dopamine D1 receptor expressed in HEK293 cells assessed as SKF-38393-induced intracellular calcium by fluorescence microplate reader; assay type: functional, cell-based
Procedure, shortened: (§1)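 They were then injected with standard agonist at 1 µM final: SKF 38393 for D1, quinpirole for D2L. Fluorescence was read at ex 485/em 520 nm for 30 s. Peak signal was fitted with a sigmoidal curve. At least two experiments, 4 or 6 replicates each.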

D(1A) dopamine receptor [2] = biological target: T1, D(1A) dopamine receptor; assay: Displacement of [3H]SCH23390 from human dopamine D1 receptor expressed in CHO cells by scintillation counting; assay type: cell-based
D(1A) dopamine receptor [3] = biological target: T1, D(1A) dopamine receptor; assay: Agonist activity at human dopamine D1 receptor expressed in HEK293 cells assessed as intracellular calcium by fluorescence microplate reader; assay type: functional, cell-based
Procedure, shortened: (§2)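 Human receptor in HEK293 cells, loaded 45 min at 37 °C with Oregon Green 488 BAPTA-1/AM plus Pluronic F-127 in Krebs-HEPES buffer (pH 7.4). Cells were suspended, plated and held 30 min at 37 °C, 5% CO2. Test compound was injected at rising concentrations. Fluorescence was read at ex 485/em 520 nm for 30 s. Maximum intensity was fitted with a sigmoidal curve. At least two experiments, 4 or 6 replicates each.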

D(2) dopamine receptor [4] = biological target: T2, D(2) dopamine receptor (Homo sapiens, UniProt P14416); assay: Displacement of [3H]spiperone from human dopamine D2L receptor expressed in CHO cells by scintillation counting; assay type: cell-based
D(2) dopamine receptor [5] = biological target: T2, D(2) dopamine receptor; assay: Agonist activity at human dopamine D2L receptor expressed in HEK293 cells assessed as intracellular calcium by fluorescence microplate reader; assay type: functional, cell-based; procedure, shortened: as §2
D(2) dopamine receptor [6] = biological target: T2, D(2) dopamine receptor; assay: Antagonist activity at human dopamine D2L receptor expressed in HEK293 cells assessed as quinpirole-induced intracellular calcium by fluorescence microplate reader; assay type: functional, cell-based; procedure, shortened: as §1
D(4) dopamine receptor = biological target: T3, D(4) dopamine receptor (Homo sapiens, UniProt P21917); assay: Displacement of [3H]spiperone from human dopamine D4 receptor expressed in CHO cells by scintillation counting; assay type: cell-based
T3 sequence (P21917 whole entry): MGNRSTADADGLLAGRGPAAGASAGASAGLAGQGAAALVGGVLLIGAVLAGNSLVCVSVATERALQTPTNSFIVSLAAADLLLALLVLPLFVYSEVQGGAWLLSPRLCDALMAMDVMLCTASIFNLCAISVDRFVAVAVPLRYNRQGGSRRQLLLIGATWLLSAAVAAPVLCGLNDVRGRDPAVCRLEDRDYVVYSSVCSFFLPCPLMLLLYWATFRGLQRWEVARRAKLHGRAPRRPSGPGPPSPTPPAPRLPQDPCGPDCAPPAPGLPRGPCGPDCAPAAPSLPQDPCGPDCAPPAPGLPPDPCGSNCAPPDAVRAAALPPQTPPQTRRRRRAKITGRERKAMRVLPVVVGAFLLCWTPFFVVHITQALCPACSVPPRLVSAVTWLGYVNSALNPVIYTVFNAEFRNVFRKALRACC

D(1B) dopamine receptor = D(1B) dopamine receptor (Homo sapiens, UniProt P21918); assay: Displacement of [3H]SCH23390 from human dopamine D5 receptor expressed in CHO cells by scintillation counting; assay type: cell-based
D(3) dopamine receptor [7] = biological target: D(3) dopamine receptor (Homo sapiens, UniProt P35462); assay: Displacement of [3H]spiperone from human dopamine D3 receptor expressed in CHO cells by scintillation counting; assay type: cell-based
D(3) dopamine receptor [8] = biological target: D(3) dopamine receptor (Rattus norvegicus, UniProt P19020); assay: Displacement of [3H]spiperone from rat dopamine D3 receptor expressed in CHO cells by scintillation counting; assay type: cell-based
Chain of D(3) dopamine receptor (Rattus norvegicus, UniProt P19020) (P19020 whole entry): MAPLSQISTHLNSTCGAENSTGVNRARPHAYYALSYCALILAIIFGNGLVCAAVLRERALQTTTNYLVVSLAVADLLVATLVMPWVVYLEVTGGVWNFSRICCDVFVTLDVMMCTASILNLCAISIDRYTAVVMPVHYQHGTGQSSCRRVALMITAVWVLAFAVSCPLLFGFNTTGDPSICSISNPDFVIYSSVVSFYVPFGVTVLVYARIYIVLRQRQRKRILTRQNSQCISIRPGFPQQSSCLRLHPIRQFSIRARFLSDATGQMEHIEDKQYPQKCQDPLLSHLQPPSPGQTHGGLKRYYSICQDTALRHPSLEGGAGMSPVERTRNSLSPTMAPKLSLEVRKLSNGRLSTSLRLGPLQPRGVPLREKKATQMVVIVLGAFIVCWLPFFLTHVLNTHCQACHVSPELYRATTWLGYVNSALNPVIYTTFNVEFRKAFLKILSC

Chain of D(3) dopamine receptor (Homo sapiens, UniProt P35462) (P35462 whole entry): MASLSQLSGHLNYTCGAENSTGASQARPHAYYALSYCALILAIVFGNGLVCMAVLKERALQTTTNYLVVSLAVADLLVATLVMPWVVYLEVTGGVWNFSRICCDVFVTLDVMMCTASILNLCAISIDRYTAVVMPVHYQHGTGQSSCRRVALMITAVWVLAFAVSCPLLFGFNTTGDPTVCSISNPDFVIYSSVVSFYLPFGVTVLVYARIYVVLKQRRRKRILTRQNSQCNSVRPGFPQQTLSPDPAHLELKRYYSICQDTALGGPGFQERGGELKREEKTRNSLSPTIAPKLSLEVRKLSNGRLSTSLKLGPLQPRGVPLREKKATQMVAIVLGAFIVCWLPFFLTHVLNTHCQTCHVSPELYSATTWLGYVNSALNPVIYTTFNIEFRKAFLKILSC
T1 sequence (P21728 whole entry): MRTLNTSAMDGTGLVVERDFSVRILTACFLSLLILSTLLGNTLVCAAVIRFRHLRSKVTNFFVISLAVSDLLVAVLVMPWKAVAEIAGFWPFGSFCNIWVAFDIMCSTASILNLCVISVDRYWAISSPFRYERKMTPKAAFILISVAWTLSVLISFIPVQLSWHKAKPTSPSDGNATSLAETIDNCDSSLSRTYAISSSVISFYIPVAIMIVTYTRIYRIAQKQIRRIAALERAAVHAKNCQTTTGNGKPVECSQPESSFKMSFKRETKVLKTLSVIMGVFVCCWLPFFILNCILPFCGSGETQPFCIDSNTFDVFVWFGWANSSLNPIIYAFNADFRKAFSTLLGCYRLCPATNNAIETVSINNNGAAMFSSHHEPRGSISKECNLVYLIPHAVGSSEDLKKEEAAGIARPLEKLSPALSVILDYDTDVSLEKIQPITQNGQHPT
Chain of D(1B) dopamine receptor (P21918 whole entry): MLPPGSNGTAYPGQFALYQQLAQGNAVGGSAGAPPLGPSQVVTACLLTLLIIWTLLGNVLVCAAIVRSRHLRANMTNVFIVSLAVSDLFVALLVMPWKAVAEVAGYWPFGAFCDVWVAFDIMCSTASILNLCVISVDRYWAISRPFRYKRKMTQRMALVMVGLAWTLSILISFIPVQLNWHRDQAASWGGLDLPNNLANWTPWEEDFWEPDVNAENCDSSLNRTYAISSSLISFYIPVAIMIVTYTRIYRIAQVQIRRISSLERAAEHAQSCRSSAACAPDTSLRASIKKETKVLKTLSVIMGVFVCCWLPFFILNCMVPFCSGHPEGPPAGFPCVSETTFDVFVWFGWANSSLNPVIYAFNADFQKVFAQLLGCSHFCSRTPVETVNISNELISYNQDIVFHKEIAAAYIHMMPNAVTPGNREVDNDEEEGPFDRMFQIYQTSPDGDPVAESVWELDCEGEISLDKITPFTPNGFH
T2 sequence (P14416 whole entry): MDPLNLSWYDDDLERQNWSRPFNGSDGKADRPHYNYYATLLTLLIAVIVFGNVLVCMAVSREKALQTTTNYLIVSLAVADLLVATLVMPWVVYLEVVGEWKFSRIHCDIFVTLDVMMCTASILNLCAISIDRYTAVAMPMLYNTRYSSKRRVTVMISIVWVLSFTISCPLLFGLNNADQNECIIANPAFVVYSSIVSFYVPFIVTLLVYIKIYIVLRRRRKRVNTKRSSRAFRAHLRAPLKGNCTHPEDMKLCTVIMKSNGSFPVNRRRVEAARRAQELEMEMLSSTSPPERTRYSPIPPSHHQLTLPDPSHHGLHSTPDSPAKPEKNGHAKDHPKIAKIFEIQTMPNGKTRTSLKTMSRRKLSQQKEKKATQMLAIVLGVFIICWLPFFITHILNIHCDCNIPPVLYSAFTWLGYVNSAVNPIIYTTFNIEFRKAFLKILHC

Row | SMILES | Activity (D(1A) dopamine receptor [1]) | Ki (D(1A) dopamine receptor [2]) [µM] | Activity (D(1A) dopamine receptor [3]) | Ki (D(2) dopamine receptor [4]) [µM] | Activity (D(2) dopamine receptor [5]) | Activity (D(2) dopamine receptor [6]) | Ki (D(4) dopamine receptor) [µM] | Ki (D(1B) dopamine receptor) [µM] | Ki (D(3) dopamine receptor [7]) [µM] | Ki (D(3) dopamine receptor [8]) [µM]
1 | Cc1ccccc1CC1c2ccc(O)cc2CCN1C (stereo unspecified) | Active | 3.02 | inactive | 2.72 | inactive | Active |  |  |  | 
2 | COc1ccc2c(c1)CCN(C)CCc1ccccc1C2 | Active |  | inactive |  | inactive | Active | 0.0434 |  |  | 
3 | CN1CCCc2cc(O)ccc2Cc2ccccc2C1 | Active | 2.07 | inactive |  |  |  |  | 1.81 |  | 
4 | COc1ccc2c(c1)CCN(C)C2Cc1ccccc1C (stereo unspecified) | Active | 2.35 | inactive | 7.37 | inactive | Active | 6.64 | > 10 | > 10 | 
5 | COc1ccc2c(c1)CCN1Cc3ccccc3CC21 (stereo unspecified) | Active | 0.183 | inactive | 0.32 | inactive | Active | 2.56 | 0.185 | 0.251 | 
6 | CN1CCc2ccccc2Cc2ccc(O)cc2CC1 | Active |  | inactive |  | inactive | Active |  |  |  | 
7 | Oc1ccc2c(c1)CCN1CCc3ccccc3C21 (stereo unspecified) | Active | > 10 | inactive | > 10 | inactive | Active | > 10 | > 10 | > 10 | 
8 | COc1ccc2c(c1)CCCN1Cc3ccccc3C21 (stereo unspecified) | Active |  | inactive |  |  |  |  |  |  | 
9 | COc1cc2c(cc1O)[C@@H]1Cc3ccc(O)c(OC)c3CN1CC2 [STEPHOLIDINE] | Active | 0.0059 | inactive | 0.974 | inactive | Active | 3.75 | 0.0044 |  | 0.03
10 | CN1CCc2cc(O)ccc2CCc2ccccc2C1 | Active |  | inactive |  | inactive | Active |  |  |  | 
11 | Oc1cc2c(cc1O)[C@H]1c3ccccc3CN[C@@H]1CC2 | Active |  | inactive |  | inactive | Active |  |  |  | 
12 | CCc1cc(OC)ccc1C1Cc2ccccc2CN1C (stereo unspecified) | Active | > 10 | inactive | > 10 | inactive | Active | > 10 | > 10 | > 10 | 
13 | Oc1ccc2c(c1)CCN1Cc3ccccc3CC21 (stereo unspecified) | Active | 0.136 | inactive | 0.486 | inactive | Active | 5.09 | 0.0411 | 0.306 | 
14 | COc1ccc2c(c1)CCN1CCc3ccccc3C21 (stereo unspecified) | Active | 2.12 | inactive |  | inactive | Active |  |  |  | 
15 | COc1ccc2c(c1)CCN(C)Cc1ccccc1CC2 | Active | 1.73 | inactive | > 10 | inactive | Active | > 10 | 1.51 | > 10 | 
16 | COc1ccc2c(c1)CCCN(C)Cc1ccccc1C2 | Active | 1.26 | inactive | > 10 | inactive | Active | > 10 | > 10 | > 10 | 
